The text below walks through data of ChEMBL document CHEMBL1156045, “Discovery of novel types of inhibitors of S-adenosylmethionine synthesis by virtual screening” (J Med Chem, 2009).

Calls of active or inactive are those of the source. The rule behind the calls is not given here.

For experiment [1], the system named is Escherichia coli. The experiment is described as follows: Inhibition of Escherichia coli MAT assessed as incorporation of L-[methyl-14C]methionine into S-adenosyl-methionine at 1 mM after 5 to 10 mins by scintillation counting. Summed up:
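Screen: E. coli MAT (0.25 μM) preincubated 20 min at room temperature with 1 mM compound (15% DMSO final) in Tris·Cl pH 8.0/KCl/MgCl2. 1.5 volumes of reagents added (final 0.1 mM ATP, 0.1 mM [14C]methionine, 10 mM MgCl2). Run 5 min at 25° C, stopped with 25 mM EDTA; AdoMet on P-81 filters counted.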

Experiment [2] has as its system Escherichia coli. Put plainly: Inhibition of Escherichia coli MAT assessed as time required to achieve half maximal enzyme inhibition at 200 uM after 5 to 10 mins by scintillation counting. Put shortly:
(§1)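 Onset of inhibition: 0.3 μM MAT subunits (0.3 μM inhibitor) or 10 μM enzyme (200 μM inhibitor) incubated in 50 mM Tris·Cl, 50 mM KCl, 10 mM MgCl2 with 10 mM ATP or 1 mM L-methionine where present. Aliquots diluted into assay reagents at set times; [methyl-14C]AdoMet on P-81 filters counted.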

A short description of experiment [3]: Inhibition of Escherichia coli MAT assessed as incorporation of L-[methyl-14C]methionine into S-adenosyl-methionine after 5 to 10 mins by scintillation counting. Summed up:
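Recombinant E. coli MAT (0.3 μM subunits) preincubated 20 min with inhibitor before substrates were added. Assay buffer was 50 mM Tris·Cl pH 8.0, 50 mM KCl, 10 mM MgCl2, 10 mM ATP and 0.5 mM L-[methyl-14C]methionine at 25 °C. Reactions were EDTA-quenched and AdoMet was captured on P-81 filters. Ki came from a nonlinear fit of fractional activity to the tight-binding equation.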

In experiment [4] the test system is Escherichia coli. Put plainly: Antibacterial activity against Escherichia coli RP523 at 1 mM after overnight incubation by filter disk method. The experiment is classed as functional, organism-based. Put shortly: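 E. coli RP523 (hyperpermeable strain): ~30 μl overnight culture spread on LB agar; 5 mm filter disks soaked with 30 μl of 1 mM compound in DMSO, or DMSO control, placed on lawn. Zone of growth inhibition measured after overnight incubation at 37° C.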

The test system of experiment [5] is Escherichia coli. The experiment is described as follows: Inhibition of Escherichia coli MAT assessed as incorporation of L-[methyl-14C]methionine into S-adenosyl-methionine at 200 uM after 5 to 10 mins by scintillation counting in presence of ATP treated before addition of methionine. Summed up: as §1
Experiment [6] has as its system Saccharomyces cerevisiae. The experiment is described as follows: Antifungal activity against Saccharomyces cerevisiae RDY84 at 1 mM after overnight incubation by filter disk method. In kind it is functional, organism-based. Put shortly: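 S. cerevisiae RDY84 (pdr1Δ pdr3Δ) lawn on YDP agar; 5 mm filter disk soaked with 1 mM compound in DMSO, or DMSO control, placed on freshly spread cells. Zone of growth inhibition measured after overnight incubation at 30° C.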

Experiment [7] relates to NCI60. The experiment is described as follows: Growth inhibition of human NCI60 cells up to 100 uM. In kind it is functional, cell-based. Summed up:
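Tested by NCI Developmental Therapeutics Program against the 60 tumour cell line panel in its standard protocol, concentrations up to 100 μM.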

Experiment [8] relates to Escherichia coli. The experiment is described as follows: Inhibition of Escherichia coli MAT assessed as incorporation of L-[methyl-14C]methionine into S-adenosyl-methionine at 200 uM after 5 to 10 mins by scintillation counting in presence of methionine treated before addition of ATP. Summed up:
as §1

The test system of experiment [9] is Escherichia coli. Put plainly: Inhibition of Escherichia coli MAT assessed as lack of recovery of detectable enzyme activity at 0.3 uM up to 20 mins measured after 24 hrs of dialysis.
For experiment [10], the system named is Methanocaldococcus jannaschii. The experiment is described as follows: Inhibition of Methanococcus jannaschii MAT at 1 mM treated for 20 mins before addition of substrate. Put shortly: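 M. jannaschii MAT (0.3 μM) preincubated 20 min with 0.1–1.0 mM compound, then assayed as for E. coli enzyme (0.1 mM ATP, 0.1 mM [14C]methionine) at 37° C. [14C]AdoMet on P-81 filters counted.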

Consider `Cc1ccc(NC(=O)Nc2cccc(C(F)(F)F)c2)cc1NC(=O)Nc1cccc(C(F)(F)F)c1`, for which the outcome in [1] was inactive.
As to `NS(=O)(=O)c1ccc(NC(=O)Nc2ccc(Cl)cc2[N+](=O)[O-])cc1`, in experiment [2], the Activity is 20 min. In addition, in experiment [3], the inhibitory constant (Ki) is 6.9 nM. In addition, the outcome in [4], in experiment [5] and in [6] was inactive. Further, the outcome in experiment [1], in [8] and in experiment [9] was Active. The “growth inhibition (GI)” value in experiment [7] is “inactive”. Moreover, the inhibition result in experiment [10] was “inactive”.

By Ki is commonly meant a measure of affinity in units of concentration, obtained from inhibition or displacement.
